FGF22 binding: binders of recombinant human FGF22 by thermal shift. Q9HCT0. activity (Tm shift, normalised), % at 9.99 µM. SYPRO orange fluorescence; percent of sucrose octasulfate shift, DMSO zero. actives 1.5% (n = 340,000). AID 651658;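 active means mean Tm shift, scaled 0 neutral to 100 positive control, at about 1.3% or above, every replicate too, limit read from the data; inconclusive means no clear call, values can overlap the other calls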
E-selectin induc: induces E-selectin expression in human endothelial cells. activation, % at 7.58 µM. HUVEC E-selectin immunofluorescence imaging; normalized: neutral wells 0, TNF-alpha wells 100. P16581. AID 686992. actives 0.37% (n = 260,000);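 active means mean E-selectin-positive cell signal at least 10% of the positive control, reached in at least 60% of replicates, without over 20% cell loss; inconclusive means no rule given, readout overlaps actives, possibly toxicity-flagged; inactive means the rest, including those meeting only one limit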
Target sequence (P16581 whole entry, looked up): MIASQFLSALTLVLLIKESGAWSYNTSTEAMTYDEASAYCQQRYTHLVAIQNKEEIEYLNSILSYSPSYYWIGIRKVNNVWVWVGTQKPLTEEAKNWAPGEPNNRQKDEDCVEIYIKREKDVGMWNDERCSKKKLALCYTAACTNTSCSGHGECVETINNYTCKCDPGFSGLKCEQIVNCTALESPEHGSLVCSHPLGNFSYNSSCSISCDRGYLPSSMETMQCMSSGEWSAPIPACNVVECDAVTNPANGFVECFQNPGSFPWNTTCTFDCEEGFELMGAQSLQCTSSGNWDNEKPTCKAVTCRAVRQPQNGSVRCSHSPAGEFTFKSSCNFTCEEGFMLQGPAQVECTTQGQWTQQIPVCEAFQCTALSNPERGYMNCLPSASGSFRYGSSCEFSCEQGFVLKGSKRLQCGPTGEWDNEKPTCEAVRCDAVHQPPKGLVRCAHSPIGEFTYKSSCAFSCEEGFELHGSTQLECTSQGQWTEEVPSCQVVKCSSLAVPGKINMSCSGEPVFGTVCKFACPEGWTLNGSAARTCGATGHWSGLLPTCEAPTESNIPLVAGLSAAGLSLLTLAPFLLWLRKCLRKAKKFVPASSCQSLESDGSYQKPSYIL
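Test system – human umbilical vein endothelial cells (HUVEC), E-selectin induction · Input – 3,000 HUVEC seeded per well · Buffer or medium – EGM-2, gelatin · Compound dosing – single-point compound dose · Detection – immunofluorescence imaging · Measure – percent E-selectin-positive cells · Controls – TNF-alpha high, DMSO low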
Statin myotox sup: suppression of simvastatin myotoxicity; C2C12 myotubes + simvastatin, ATP luminescence, 48 h; scaled: DMSO 0, geranylgeraniol control 100; rescue of ATP level, % at 7.49 µM; actives 0.78% (n = 330,000);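 active means mean ATP rescue above about 67%, or every replicate alone reaching that limit, limit read from the data, passing the limit was not always enough; inconclusive means no clear call, values can overlap the other calls; inactive means mean under the limit and some replicate under it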;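 further: myotubes were challenged with 10 µM simvastatin during compound exposure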
FN deposition inh: fibronectin deposition inhibition; inhibition, % at 12.6 µM; AH1F fibroblasts, Alexa488-fibronectin deposition fluorescence, overnight; actives 0.086% (n = 350,000);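 active means mean inhibition across replicates of 30% or more, regardless of how many single replicates reach that level; inconclusive means mean under 30% yet at least half of replicates reach 30%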;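 further: positive control wells lacked labelled fibronectin entirely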
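Material: AH1F fibroblasts assembling fluorescent fibronectin matrix; amount: 10000 AH1F cells/well; medium: DMEM, 2% serum; reagent: Alexa488-fibronectin, 24 nM final in well; dosing: single compound dose, delivered by pin transfer; incubation: 1 h adhesion, overnight exposure; detection: fluorescence after three HBSS washes, excitation 485 nm, emission 525 nm; measure: fibronectin deposition inhibition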
rRNA inh HTS: inhibitors of bacterial rRNA selective over humanized ribosomes; actives 1.6% (n = 350,000); AID 720706; E. coli WT GFP vs humanized-ribosome RFP mutants, fluorescence, 24 h; active compounds read low; DMSO median 0, no signal -100; GFP signal change (wild-type ribosome), % (concentration not given with the values);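 active means significant combined selectivity score with lowered wild-type GFP, culture density cut under 30%, mutant RFP and density less affected; inactive means any of these conditions unmet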
SIRT5 inh: inhibitors of human sirtuin-5 desuccinylase. Purified SirT5, succinyl-peptide AMC, trypsin-coupled fluorescence. Q9NXA8. inhibition, % at 15 µM. actives 1.1% (n = 330,000); in the data active means inhibition above about 15%; inconclusive means no clear call, values can overlap the other calls
AID977621: wild-type E. coli growth inhibition versus H69 humanized strain – H69 mutant RFP, wild-type GFP, cherry-pick, dose response; shares compounds with rRNA inh HTS; fluorescence, 24 h; activity change, negative = inhibition at 50 µM; 1,900 tested, under 10 active;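 active means Wild-type ribosome reporter drop at least double the humanized mutant ribosome reporter drop, growth loss under a set limit; inconclusive means no clear call, values can overlap the other calls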;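 further: wild-type GFP and H69 mutant RFP strains grown together 50/50 in each well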
AID977628: E. coli growth inhibition, wild-type GFP versus h24 humanized RFP strain, dose response, h24 mutant RFP vs wild-type GFP, cherry-pick; shares compounds with rRNA inh HTS; E. coli WT GFP strain growth, fluorescence, 24 h; activity change, negative = inhibition at 50 µM; 1,900 tested, under 10 active; AID 977628;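 active means compound lowering the normal-ribosome reporter at least twice as much as the humanized-ribosome reporter, growth loss under a set limit; inconclusive means no clear call, values can overlap the other calls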;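 further: wild-type GFP and h24 humanized RFP strains co-cultured 1 to 1 per well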
Starred values were filed as active, the others as inactive; ? = inconclusive; nt = no result shown. Sampled rows, rich in hits. Any-hit rate of the full collection: about 4%.

SMILES	FGF22 binding	E-selectin induc	Statin myotox sup	FN deposition inh	rRNA inh HTS	SIRT5 inh	AID977621	AID977628
C[C@@H]1CN([C@@H](C)CO)C(=O)c2cc(NS(=O)(=O)c3cn(C)cn3)ccc2O[C@@H](C)CCCCO[C@H]1CN(C)Cc1ccc(C(F)(F)F)cc1	0	0	nt	nt	-2	7	nt	nt
COC(=O)c1ccc(CCc2cc(O)c(Br)cc2O)cc1	-1	0	nt	nt	-19*	nt	-9.5	-3.5
C[C@@H]1CN([C@H](C)CO)C(=O)CCCn2nncc2CO[C@@H]1CN(C)Cc1ccccc1	0	0	2	-6	-1	-1	nt	nt
CCOC(=O)C(CC)Sc1cc(C)nc2ccc(OC)cc12 (stereo not given)	0	2	6	0	-30*	1	-12	nt
COc1ccc(NC(=O)Nc2ccc3c(c2)C(=O)N([C@@H](C)CO)C[C@@H](C)[C@@H](CN(C)Cc2ccc(C(=O)O)cc2)OCCCC[C@H](C)O3)cc1	0	0	nt	nt	0	-1	nt	nt
C[C@H]1CN([C@@H](C)CO)C(=O)c2c(c3ccccc3n2C)-c2ccccc2CO[C@@H]1CN(C)Cc1ccncc1	0	0	nt	1	-29*	-1	nt	1.5
CN(Cc1nnc(-c2ccc(F)cc2)o1)c1ccccc1	0	nt	14	-8	-26*	-2	-7.6	-7
C[C@@H]1CN([C@H](C)CO)S(=O)(=O)c2ccc(-c3ccc(C#N)cc3)cc2O[C@H]1CN(C)Cc1cccc(F)c1	0	0	-57	nt	-8	3	nt	nt
O=[N+]([O-])c1ccc(-[n+]2nc(-c3ccccc3)nn2-c2ccccc2)cc1	0	0	-18	10	-22*	1	nt	?
CO[C@@H](CN(C)C(=O)c1ccccc1F)[C@@H](C)CN([C@H](C)CO)S(=O)(=O)c1ccc(Cl)cc1	1	0	-17	5	-4	-1	nt	nt
COc1ccc(-c2csc(NC(=O)c3ccoc3C)n2)cc1	0	1	nt	-8	-25*	2	nt	-7.2
O=S(=O)(N[C@@H]1CC[C@@H](CCn2cc(-c3cccnc3)nn2)O[C@@H]1CO)c1ccc(Cl)cc1	0	0	-4	-22	-5	0	nt	nt
COc1ccccc1C(=O)N1C[C@H]2[C@@H](c3ccccc31)[C@H](CO)N2C(=O)Nc1ccccc1	0	0	-3	nt	3	-2	nt	nt
Cc1ccccc1Nc1c(-c2cccnc2)nc2ccc(Br)cn12	0	0	20	6	-25*	-2	6.9	0.28
Fc1ccccc1C1CCN(Cc2nc(COc3ccccc3)no2)C1 (stereo not given)	0	0	-10	-7	-16*	1	-8.3	-2
COc1ccc(NC(=O)N[C@H]2CC[C@@H](CCNC(=O)Cc3ccncc3)O[C@@H]2CO)cc1	0	-1	-2	7	-1	-1	nt	nt
Cc1noc(C)c1S(=O)(=O)Nc1ccc2c(c1)C(=O)N([C@H](C)CO)C[C@H](C)[C@@H](CN(C)S(=O)(=O)c1ccc(Cl)cc1)OCCCC[C@H](C)O2	-1	nt	23	-2	-3	3	nt	nt
O=C(Cn1c(C(F)(F)F)nc2ccccc21)Nc1ccccc1C(=O)O	nt	nt	-4	9	-4	-2	nt	nt
O=C(NCC1CC1)[C@@H]1N[C@@H]2c3ccc(C4=CCCCC4)c(=O)n3C[C@@H]2[C@H]1CO	0	0	14	nt	-4	-4	nt	nt
COc1ccc2c3c([nH]c2c1)[C@@H](CO)N(Cc1ccncc1)CC31CCN(C(=O)c2cccnc2)CC1	0	0	nt	nt	0	7	nt	nt
O=C(Nc1cccc(Cl)c1)N1C[C@H]2[C@@H](c3ccccc31)[C@H](CO)N2Cc1ccncc1	1	3	-27	nt	-29*	0	nt	?
CCCC(=O)Nc1ccc2c(c1)OC[C@@H](C)N(Cc1ccc(-c3ccccn3)cc1)C[C@H](C)[C@H](OC)CN(C)C2=O	-1	0	49	9	-4	4	nt	nt
